# EBNA-1 inhibitor: blocks EBNA-1 binding to DNA; 0.34% of 300,000 active; inhibition, % at 14.8 µM; EBNA-1 DNA binding, fluorescence polarization; in the data active = inhibition above about 28%
# FGF22 binding: binders of recombinant human FGF22 by thermal shift; SYPRO orange fluorescence; percent of sucrose octasulfate shift, DMSO zero; activity (Tm shift, normalised), % at 9.99 µM; 1.5% of 340,000 active; AID 651658;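 active = mean Tm shift, scaled 0 neutral to 100 positive control, at about 1.3% or above, every replicate too, limit read from the data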
# Target sequence (Q9HCT0 whole entry, looked up): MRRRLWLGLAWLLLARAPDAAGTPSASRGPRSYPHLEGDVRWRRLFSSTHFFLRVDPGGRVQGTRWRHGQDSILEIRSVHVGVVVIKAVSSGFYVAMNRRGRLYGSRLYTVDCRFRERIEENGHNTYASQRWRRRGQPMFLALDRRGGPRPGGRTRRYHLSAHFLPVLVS
# NR3A LBD binder: NR3A (human) ligand-binding domain modulation; AID 1259313; 2.5% of 340,000 active; NR3A LBD differential scanning fluorimetry, Tm shift; 0% = protein alone, 100% = glycine-bound protein; Tm shift relative to glycine control, % at 25 µM;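 active = melting temperature shift of at least 10% of the positive control shift, at one fixed dose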
# ZTA DNA inh: counter-screen for EBNA-1 inhibitors: inhibitors of Epstein-Barr virus ZTA; ZTA-DNA binding, fluorescence polarization; inhibition, % at 11 µM; 0.15% of 320,000 active; in the data active = inhibition above about 33%
# Target sequence (P03206 whole entry, looked up): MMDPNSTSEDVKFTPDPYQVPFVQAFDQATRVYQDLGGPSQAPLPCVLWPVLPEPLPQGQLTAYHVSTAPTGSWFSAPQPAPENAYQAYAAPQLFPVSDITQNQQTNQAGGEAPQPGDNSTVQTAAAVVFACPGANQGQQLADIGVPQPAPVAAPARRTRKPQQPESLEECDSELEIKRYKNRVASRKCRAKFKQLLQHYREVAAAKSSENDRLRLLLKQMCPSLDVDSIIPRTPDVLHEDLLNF
# HCV NS3 hel inh: inhibitors of Hepatitis C virus NS3 helicase | NS3 helicase DNA unwinding, Cy5 molecular beacon fluorescence | inhibition, % at 10.9 µM | 0.56% of 290,000 active | AID 1800;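 active = inhibition above the mean of all tested compounds plus 3 SD, set per campaign, cut at about 35% in these data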;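 note: 0% = DMSO wells and 100% = thioflavine S control wells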
#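 Compound dosing – single dose, 10.9 µM nominal final, DMSO 0.8% final · System – NS3 helicase fragment of HCV · Buffer or medium – MOPS pH 6.5, MgCl2, DTT, Tween20, BSA · Signal – Cy5 beacon fluorescence read at start and 1 h · Also added – annealed dual-labelled DNA beacon duplex, ATP-started · Schedule – 1 h at 25 °C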
# DNA FID counter: fluorescent intercalator displacement, NS3 helicase counter-screen; DNA fluorescent intercalator displacement, fluorescence; inhibition, % at 7.9 µM; 0.17% of 290,000 active; in the data active = inhibition above about 37%;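 note: 0% = vehicle and 100% = reference compound; higher means more ethidium bromide displaced from hairpin DNA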
# An asterisk follows results filed as active; . = no result shown. Sampled rows, rich in hits. Any-hit rate of the full collection: about 3.6%.
SMILES,EBNA-1 inhibitor,FGF22 binding,NR3A LBD binder,ZTA DNA inh,HCV NS3 hel inh,DNA FID counter
CCn1cnc2cc(NCc3ccc(OC)cc3)ccc21,-2.6,.,0.1,-6.6,-4.2,-2.9
Clc1ccccc1CN1CCN(CCCc2ccccc2)CC1,.,43.1*,-0.6,.,-1.6,14.0
C[C@H]1CCCCO[C@H](CN(C)S(=O)(=O)c2cn(C)cn2)[C@@H](C)CN([C@@H](C)CO)C(=O)c2cc(NS(=O)(=O)c3ccc(Cl)cc3)ccc2O1,.,0.7,.,.,.,.
CCn1cc(CN2N=C(C)CC2c2ccccc2)c(C)n1 (stereo not given),-4.7,44.0*,3.0,10.0,4.3,-10.3
CC(C)NC(=O)Nc1ccc2c(c1)CC(=O)N([C@H](C)CO)C[C@@H](C)[C@@H](CN(C)Cc1ccc(C(F)(F)F)cc1)O2,.,-0.2,.,.,.,.
CC1(C)Cc2c(sc(NC(=O)c3ccc(C(=O)c4ccccc4)cc3)c2C(N)=O)C(C)(C)N1,-2.4,0.1,-7.8,-4.6,-82.2,36.8*
CC(=O)N1CC2(C1)[C@@H](c1ccccc1)[C@@H](CO)N2Cc1cccc(Cl)c1,.,-0.1,.,.,.,.
CCN(CC)CCOCCn1c(C)ccc1C,.,42.9*,-0.2,.,.,.
Cc1ccc(Oc2cc(NC(=O)CCCn3nc([N+](=O)[O-])c(Cl)c3C)cc([N+](=O)[O-])c2)cc1,-2.9,.,9.8,9.1,2.2,1.1
COc1cccc(-c2ccc([C@H]3[C@@H](C#N)N(C(=O)c4ccccn4)[C@H]3CO)cc2)c1,.,-0.1,.,.,.,.
C[N+]1(CCC(=O)c2ccccc2)CCCCC1,-3.7,.,10.2*,-13.4,7.1,4.0
CCn1c(O)c(/C=C2\C=NN=C2c2ccccc2)sc1=S,1.0,0.1,-2.1,16.1,-13.1,-0.9
COc1ccc(NC(=O)CSc2ncnc3c2sc2ccccc23)c(OC)c1,2.5,.,15.5*,1.0,-1.7,3.1
CCOC(=O)CC(=O)CSc1nc(N)c(C#N)c(-c2ccc(Cl)cc2)c1C#N,12.8,0.3,15.6*,-7.0,21.7,-2.9
CO[C@@H](CN(C)Cc1cc(F)ccc1F)[C@@H](C)CN(C(=O)Nc1ccc(F)cc1)[C@@H](C)CO,.,0.1,.,.,.,.
CCCC#Cc1ccc2c(c1)O[C@@H](CN(C)C(=O)CN(C)C)[C@@H](C)CN([C@@H](C)CO)S2(=O)=O,.,0.0,.,.,.,.
CNC[C@H]1Oc2ccc(NC(=O)Cc3cn(C)c4ccccc34)cc2C(=O)N([C@H](C)CO)C[C@@H]1C,.,0.4,.,.,.,.
O=C(Cc1ccccc1)NC(=S)Nc1ccc(OC(F)F)cc1,-7.2,0.1,-12.5,-28.9,6.4,-8.2
Cc1ccc(S(=O)(=O)Nc2cc3c(C(=O)Nc4ccccc4)c(C)oc3c3ccccc23)cc1,-1.9,0.2,12.0*,-3.0,6.9,4.5
CC(C)CC(=O)N1CCN(S(=O)(=O)c2ccc(Cl)cc2)CC1,-7.8,43.1*,-0.2,-14.3,12.1,-15.9
Clc1ccc2c(SCC3CO3)c3ccccc3nc2c1 (stereo not given),.,-0.2,12.6*,.,.,.
C[C@@H]1CN([C@H](C)CO)C(=O)c2c(c3ccccc3n2C)-c2ccccc2CO[C@@H]1CN(C)Cc1ccc(C(F)(F)F)cc1,.,1.4*,.,.,.,.
COc1cc(S(=O)(=O)Nc2ccc(C)cc2)ccc1N=Cc1c(C)[nH]n(-c2ccc(C)cc2)c1=O,-2.1,0.1,28.3*,-1.5,-2.4,-5.1
COc1ccc(C(=O)/C=C/c2ccc(O)cc2)c(O)c1C/C=C(\C)CCC=C(C)C,.,0.8,30.1*,.,.,.
CC(C)C#Cc1cnc2c(c1)C(=O)N([C@H](C)CO)C[C@H](C)[C@@H](CN(C)C(=O)CCN1CCCCC1)O2,.,0.0,.,.,.,.
NS(=O)(=O)c1ccc(-c2ccc(/C=N/NC(=O)c3ccccc3O)o2)cc1,-6.5,-0.4,13.3*,-3.8,-5.6,-8.0
CC=Cc1ccc2n(c1=O)C[C@H]1[C@H](CO)[C@@H](C(=O)NCc3ccccn3)[C@@H]2N1CC1CC1 (mixture of isomers),.,-0.1,.,.,.,.
ClCc1csc(-c2ccc(Cl)cc2)n1,4.6,.,12.6*,2.0,0.0,-0.8
Cc1ccc2[nH]c(C(=O)N/N=C/c3ccccc3O)c(C)c2c1,-3.1,0.0,19.5*,-4.6,22.3,-7.3

# Assay outcomes: PubChem, several laboratories
